Measured values published in ChEMBL document CHEMBL1765082, “Aminothiazolomorphinans with mixed κ and μ opioid activity” (J Med Chem, 2011).
Active and inactive are the calls of the source. The calls are words filed in the database; no cut-off is given here.

Key:
[1] = biological target: T1, Kappa-type opioid receptor (Homo sapiens, UniProt P41145); assay: Agonist activity at human kappa opioid receptor expressed in CHO cells assessed as [35S]GTPgammaS binding by scintillation counting relative to control; format: functional, cell-based
In short: (§1)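 Membranes from CHO cells stably expressing human κ (15 μg protein/tube) or μ (7.5 μg protein/tube) opioid receptor, grown in DMEM with 10% FBS at 37 °C, 5% CO2. Twelve agonist concentrations were incubated 60 min at 30 °C in 50 mM Tris-HCl, 3 mM MgCl2, 100 mM NaCl, 0.2 mM EGTA, pH 7.4, with 3 μM GDP and [35S]GTPγS. Filtration, then scintillation counting. Stimulation expressed as percent over basal; ≥3 experiments in triplicate.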

[2] = biological target: T1, Kappa-type opioid receptor; assay: Displacement of [3H]U69593 from human kappa opioid receptor expressed in CHO cells after 60 mins by scintillation counting; format: cell-based
[3] = biological target: T1, Kappa-type opioid receptor; assay: Antagonist activity at human kappa opioid receptor expressed in CHO cells assessed as […] in U50488-induced [35S]GTPgammaS binding by scintillation counting; format: functional, cell-based
Mu-type opioid receptor [4] = biological target: T2, Mu-type opioid receptor (Homo sapiens, UniProt P35372); assay: Displacement of [3H]DAMGO from human mu opioid receptor expressed in CHO cells after 60 mins by scintillation counting; format: cell-based
[5] = biological target: Delta-type opioid receptor (Homo sapiens, UniProt P41143); assay: Displacement of [3H]Naltrindole from human delta opioid receptor expressed in CHO cells after 3 hrs by scintillation counting; format: cell-based
In short: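 Membranes from CHO cells expressing human κ, μ or δ opioid receptor were incubated with 12 compound concentrations and a receptor-selective radioligand at 25 °C in 50 mM Tris-HCl, pH 7.5. […] Nonspecific binding was defined with 10 μM naloxone. Ki reported as mean ± SEM, three experiments in triplicate.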

Mu-type opioid receptor [6] = biological target: T2, Mu-type opioid receptor; settings: cho
Homo sapiens [7] = species: Homo sapiens; assay: Selectivity ratio of Ki for human mu opioid receptor to Ki for human kappa opioid receptor
Homo sapiens [8] = species: Homo sapiens; assay: Selectivity ratio of Ki for human delta opioid receptor to Ki for human kappa opioid receptor
[9] = biological target: T1, Kappa-type opioid receptor; assay: Agonist activity at human kappa opioid receptor expressed in CHO cells assessed as [35S]GTPgammaS binding by scintillation counting; format: functional, cell-based
Mu-type opioid receptor [10] = biological target: T2, Mu-type opioid receptor; assay: Agonist activity at human mu opioid receptor expressed in CHO cells assessed as [35S]GTPgammaS binding by scintillation counting; format: functional, cell-based
Mu-type opioid receptor [11] = biological target: T2, Mu-type opioid receptor; assay: Agonist activity at human mu opioid receptor expressed in CHO cells assessed as [35S]GTPgammaS binding by scintillation counting relative to control; format: functional, cell-based; in short: as §1
Mu-type opioid receptor [12] = biological target: T2, Mu-type opioid receptor; assay: Antagonist activity at human mu opioid receptor expressed in CHO cells assessed as inhibition of DAMGO-induced [35S]GTPgammaS binding at 10 uM by scintillation counting; format: functional, cell-based
Mu-type opioid receptor [13] = biological target: T2, Mu-type opioid receptor

T1 sequence (P41145 whole entry): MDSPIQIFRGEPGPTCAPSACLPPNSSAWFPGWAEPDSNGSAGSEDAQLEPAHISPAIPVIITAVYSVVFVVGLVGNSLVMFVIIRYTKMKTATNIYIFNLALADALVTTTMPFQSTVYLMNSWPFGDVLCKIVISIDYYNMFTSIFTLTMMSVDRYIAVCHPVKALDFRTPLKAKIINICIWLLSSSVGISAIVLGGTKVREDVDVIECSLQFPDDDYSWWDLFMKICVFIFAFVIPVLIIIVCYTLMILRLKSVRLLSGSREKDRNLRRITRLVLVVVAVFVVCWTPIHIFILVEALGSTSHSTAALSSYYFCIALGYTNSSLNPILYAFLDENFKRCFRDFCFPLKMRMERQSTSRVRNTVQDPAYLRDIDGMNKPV
T2 sequence (P35372 whole entry): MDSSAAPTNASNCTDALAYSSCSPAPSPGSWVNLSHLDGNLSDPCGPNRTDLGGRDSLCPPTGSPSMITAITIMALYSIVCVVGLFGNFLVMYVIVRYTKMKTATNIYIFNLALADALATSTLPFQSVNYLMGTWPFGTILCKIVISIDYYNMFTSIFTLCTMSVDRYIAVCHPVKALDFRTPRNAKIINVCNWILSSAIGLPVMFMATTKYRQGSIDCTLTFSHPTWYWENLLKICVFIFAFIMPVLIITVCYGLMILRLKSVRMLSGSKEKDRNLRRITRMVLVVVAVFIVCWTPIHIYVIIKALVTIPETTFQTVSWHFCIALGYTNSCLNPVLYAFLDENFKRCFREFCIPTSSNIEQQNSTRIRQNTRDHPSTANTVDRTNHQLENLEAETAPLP
Chain of Delta-type opioid receptor (P41143 whole entry): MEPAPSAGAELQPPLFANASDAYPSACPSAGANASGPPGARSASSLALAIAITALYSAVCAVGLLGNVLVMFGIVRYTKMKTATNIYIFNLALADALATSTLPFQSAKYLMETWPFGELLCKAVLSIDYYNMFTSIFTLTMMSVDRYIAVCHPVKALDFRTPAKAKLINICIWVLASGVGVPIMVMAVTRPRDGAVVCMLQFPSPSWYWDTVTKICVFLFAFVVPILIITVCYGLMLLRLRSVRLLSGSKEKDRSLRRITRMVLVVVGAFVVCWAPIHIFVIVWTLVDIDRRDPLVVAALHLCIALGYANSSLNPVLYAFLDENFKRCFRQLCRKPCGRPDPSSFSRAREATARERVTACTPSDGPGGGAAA

Structure (SMILES) | Emax [1] | Ki [2] | Activity [3] | Ki (Mu-type opioid receptor [4]) | Ki [5] | IC50 (Mu-type opioid receptor [6]) | Ratio Ki (Homo sapiens [7]) | Ratio Ki (Homo sapiens [8]) | EC50 [9] | EC50 (Mu-type opioid receptor [10]) | Emax (Mu-type opioid receptor [11]) | inhibition (Mu-type opioid receptor [12]) | IC50 (Mu-type opioid receptor [13])
CNc1nc2cc3c(cc2s1)C[C@@H]1[C@@H]2CCCC[C@]32CCN1CCCF | 170% | 0.71 nM | inactive | 7.4 nM | 50 nM | Not Active |  |  |  |  |  |  | 
CN1CC[C@]23CCCC[C@H]2[C@H]1Cc1cc2sc(N)nc2cc13 |  |  |  |  |  |  | 0.17 | 30 |  |  |  |  | 
Nc1nc2cc3c(cc2s1)C[C@@H]1[C@@H]2CCCC[C@]32CCN1CC1CC1 |  |  | inactive |  |  | Not Active | 30 | 590 |  |  |  |  | 
CNc1nc2cc3c(cc2s1)C[C@@H]1[C@@H]2CCCC[C@]32CCN1CC1CC1 | 82% | 0.066 nM | inactive | 3 nM | 25 nM | Not Active |  |  | 14 nM | 47 nM |  |  | 
c1ccc(CNc2nc3cc4c(cc3s2)C[C@@H]2[C@@H]3CCCC[C@]43CCN2CC2CC2)cc1 |  | 2.1 nM |  | 10 nM | 41 nM |  | 5 | 20 |  |  |  |  | 
FC(F)(F)CNc1nc2cc3c(cc2s1)C[C@@H]1[C@@H]2CCCC[C@]32CCN1CC1CC1 | 120% | 0.84 nM | inactive | 21 nM | 180 nM |  | 25 | 210 | 120 nM |  |  |  | 
Nc1nc2cc3c(cc2s1)C[C@@H]1[C@@H]2CCCC[C@]32CCN1C[C@@H]1CCCO1 | 190% | 0.83 nM | inactive | 2.4 nM | 56 nM | Not Active | 3 | 67 | 14 nM | 71 nM | 120% |  | 
Oc1cccc(CNc2nc3cc4c(cc3s2)C[C@@H]2[C@@H]3CCCC[C@]43CCN2CC2CC2)c1 |  | 3.5 nM |  | 9.9 nM | 29 nM |  | 3 | 8 |  |  |  |  | 
CCN(C(C)=O)c1nc2cc3c(cc2s1)C[C@@H]1[C@@H]2CCCC[C@]32CCN1CC1CC1 |  | 13 nM |  | 86 nM | 740 nM |  | 4 | 57 |  |  |  |  | 
CN(C)c1nc2cc3c(cc2s1)C[C@@H]1[C@@H]2CCCC[C@]32CCN1CCCF |  | 11 nM |  | 76 nM | 420 nM |  | 7 | 38 |  |  |  |  | 
CC(=O)N(C)c1nc2cc3c(cc2s1)C[C@@H]1[C@@H]2CCCC[C@]32CCN1CC1CC1 |  | 6.9 nM |  | 110 nM | 1100 nM |  | 16 | 160 |  |  |  |  | 
CCCNc1nc2cc3c(cc2s1)C[C@@H]1[C@@H]2CCCC[C@]32CCN1CCCF |  | 5.8 nM |  | 24 nM | 120 nM |  | 4 | 21 |  |  |  |  | 
Nc1nc2cc3c(cc2s1)C[C@@H]1[C@@H]2CCCC[C@]32CCN1CCCF | 100% | 0.3 nM | inactive | 2.7 nM | 54 nM |  | 9 | 180 | 32 nM | 130 nM | 65% | 40% | 
Oc1ccc2c(c1)[C@@]13CCCC[C@H]1[C@@H](C2)N(CC1CC1)CC3 |  |  | inactive |  |  |  |  |  |  |  |  |  | 
Nc1nc2cc3c(cc2o1)[C@@]12CCCC[C@H]1[C@@H](C3)N(CC1CC1)CC2 |  |  |  |  |  |  | 3 | > 192 |  |  |  |  | 
COc1cccc(CNc2nc3cc4c(cc3s2)C[C@@H]2[C@@H]3CCCC[C@]43CCN2CC2CC2)c1 |  | 4.8 nM |  | 9.1 nM | 34 nM |  | 2 | 7 |  |  |  |  | 
CC(=O)Nc1nc2cc3c(cc2s1)C[C@@H]1[C@@H]2CCCC[C@]32CCN1CCCF |  | 1.2 nM |  | 15 nM | 220 nM |  | 13 | 180 |  |  |  |  | 
CCNc1nc2cc3c(cc2s1)C[C@@H]1[C@@H]2CCCC[C@]32CCN1CC1CCC1 |  | 3.7 nM |  | 1.1 nM | 91 nM |  | 0.3 | 25 |  |  |  |  | 
c1ccc(Nc2nc3cc4c(cc3s2)C[C@@H]2[C@@H]3CCCC[C@]43CCN2CC2CC2)nc1 |  | 95 nM |  | 610 nM | > 10000 nM |  | 6 |  |  |  |  |  | 
CC(=O)Nc1nc2cc3c(cc2s1)C[C@@H]1[C@@H]2CCCC[C@]32CCN1CC1CC1 |  | 13 nM |  | 57 nM | 750 nM |  | 4 | 58 |  |  |  |  | 
CNc1nc2cc3c(cc2s1)C[C@@H]1[C@@H]2CCCC[C@]32CCN1CC1CCC1 |  | 2.4 nM |  | 1.8 nM | 47 nM |  | 1 | 20 |  |  |  |  | 
CN(C)c1nc2cc3c(cc2s1)C[C@@H]1[C@@H]2CCCC[C@]32CCN1CC1CC1 | 110% | 0.45 nM | inactive | 10 nM | 65 nM |  | 22 | 140 | 46 nM | 140 nM | 57% | 40% | 
Nc1nc2cc3c(cc2s1)C[C@@H]1[C@@H]2CCCC[C@]32CCN1CC1CCC1 |  |  | inactive |  |  |  | 9 | 290 |  | > 1000 nM |  |  | 85 nM
CCCNc1nc2cc3c(cc2s1)C[C@@H]1[C@@H]2CCCC[C@]32CCN1CC1CC1 |  | 1.6 nM |  | 17 nM | 79 nM |  | 11 | 49 |  |  |  |  | 
CCNc1nc2cc3c(cc2s1)C[C@@H]1[C@@H]2CCCC[C@]32CCN1CCCF | 150% | 0.94 nM | inactive | 4 nM | 76 nM | Not Active |  |  | 89 nM | 240 nM |  |  | 
CCNC(=S)Nc1nc2cc3c(cc2s1)C[C@@H]1[C@@H]2CCCC[C@]32CCN1CC1CC1 |  | 18 nM |  | 130 nM | 150 nM |  | 7 | 8 |  |  |  |  | 
CCNc1nc2cc3c(cc2s1)C[C@@H]1[C@@H]2CCCC[C@]32CCN1CC1CC1 | 190% | 0.151 nM | inactive | 4.7 nM | 43 nM | Not Active |  |  |  |  |  |  | 
c1ccc(Nc2nc3cc4c(cc3s2)C[C@@H]2[C@@H]3CCCC[C@]43CCN2CC2CC2)cc1 |  | 21 nM |  | 180 nM | 140 nM |  | 9 | 7 |  |  |  |  | 
